Measured values gathered from unrelated publications.
Compare with care: the assays were run in different laboratories.
Target: Insulin receptor (INSR, Homo sapiens, UniProt P06213)

| Structure (SMILES) | assay | setting | measurement | result |
| --- | --- | --- | --- | --- |
| COc1ccc2[nH]c3c4[nH]c5ccc(OC)cc5c4c4c(c3c2c1)C(=O)NC4=O | binding | 1 µM | remaining binding | 66% |
| C=CC(=O)N1CCC([C@@H]2CCNc3c(C(N)=O)c(-c4ccc(Oc5ccccc5)cc4)nn32)CC1 | cell-free assay | 1 µM | inhibition | 0% |
| CCCCC(=O)Nc1ccc(-c2ccc3ncn(CCC)c(=O)c3c2)cn1 | binding, competition with immobilised ligand | 0.5 µM | remaining binding | 100% |
| C[C@H]1CC[C@H](n2c3cnccc3c3cnc(Nc4ccc5c(n4)CCN(C(=O)CO)C5)nc32)CC1 | binding | 1 µM | remaining binding | 96% |
| C1=C/COCc2cc(ccc2OCCN2CCCC2)Nc2nccc(n2)-c2cccc(c2)COC/1 | binding | 0.1 µM | remaining binding | 83% |
| CC#CC(=O)N1CCC[C@H]1c1nc(-c2ccc(C(=O)Nc3ccccn3)cc2)c2c(N)nccn12 | enzyme activity, inhibitor | 1 µM | inhibition | 0% |
| N#Cc1ccc(NC(=O)Nc2ccccc2)cc1 | cell-free assay, competition with immobilised ligand | 25 µM | remaining binding | 89% |
| COc1ccc2oc(-c3ccc4nc(N)oc4c3)c/c(=N\c3ccccc3NC(=O)CCN)c2c1 | binding | 1 µM | remaining binding | 85% |
